Screening results as filed in PubChem BioAssay.
LEDGF integ inh – blocks HIV-1 LEDGF/p75-dependent DNA integration. TR-FRET IN-LEDGF/p75 DNA integration, Eu/Cy5. inhibition, % at 3.7 µM. 0.64% of 370,000 active. AID 743269;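 active means inhibition above the screen-wide mean plus 3 SD, cut at about 13% in these data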;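 further: signal is the Cy5 over europium emission ratio at 671 and 618 nm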
UHRF1 MBD2 ctr – human UHRF1 methylated DNA binding inhibitors; UHRF1 binding to methylated oligo, TR-FRET; inhibition, % at 4.4 µM; 0.75% of 370,000 active; in the data active means inhibition above about 21%;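 further: UHRF1 SRA domain binding a hemimethylated CpG hairpin DNA probe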
ATG4B inhibitor – blocks human ATG4B protease cleavage of LC3 substrate; Q9Y4P1; ATG4B cleavage of LC3-PLA2, NBD-HPC fluorescence, 1 h; inhibition, % at 8.33 µM; 0.51% of 340,000 active; AID 504462; in the data active means inhibition above about 40%
CSN inh – blocks human CSN-mediated cullin deneddylation; 0.38% of 360,000 active; Q92905; Purified CSN, SCF-Nedd8-OG deneddylation, fluorescence polarization; inhibition, % at 12.5 µM;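 active means pattern-corrected inhibition above about 35%, with an unprinted fluorescence ratio check between 0.5 and 1.5, limit read from the data, passing the limit was not always enough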
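Assay system: purified human Csn5 enzyme expressed in HEK293T cells; measure: % inhibition; also added: SCFSkp2-Nedd8OG substrate at 10 nM final; technique: fluorescence polarization; times: reaction 90 min, room temperature; medium: Tris buffer pH 7.5, NaCl, DTT, Tween-20, trehalose, ovalbumin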
rCAG RNA binder – r(CAG) repeat RNA binding. TO-PRO-1 dye displacement fluorescence. inhibition, % at 3 µM. 1.3% of 370,000 active;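 active means inhibition above the plate cutoff, the mean of all test compounds on that plate plus 3 SD, cut at about 35% in these data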;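 further: higher means more dye released from RNA so lower well fluorescence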
MBD2 DNA inh – inhibitors of human MBD2 binding to methylated oligonucleotide; Q9UBB5; TR-FRET; inhibition, % at 4.4 µM; 0.31% of 370,000 active; AID 686964; in the data active means inhibition above about 13%
Target sequence (Q9UBB5 whole entry, looked up): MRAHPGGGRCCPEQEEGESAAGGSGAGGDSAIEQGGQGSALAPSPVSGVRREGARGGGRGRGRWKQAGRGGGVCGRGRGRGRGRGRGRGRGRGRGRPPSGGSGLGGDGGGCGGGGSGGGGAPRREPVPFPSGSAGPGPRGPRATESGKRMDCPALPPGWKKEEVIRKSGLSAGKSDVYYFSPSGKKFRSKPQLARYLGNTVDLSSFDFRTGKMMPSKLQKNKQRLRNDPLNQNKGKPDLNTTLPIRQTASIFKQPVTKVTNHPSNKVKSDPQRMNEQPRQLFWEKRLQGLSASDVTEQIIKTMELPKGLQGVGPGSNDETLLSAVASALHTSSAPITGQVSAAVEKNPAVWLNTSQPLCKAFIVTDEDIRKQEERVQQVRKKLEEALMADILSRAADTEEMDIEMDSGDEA
rCAG bind conf – r(CAG) RNA repeat binding, confirmation; shares compounds with rCAG RNA binder; TO-PRO-1 dye displacement fluorescence; inhibition, % at 3 µM; 70% of 4,300 active;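 active means inhibition above a per-plate cutoff, the mean inhibition of sample wells plus 3 SD, cut at about 35% in these data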;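 further: loss of TO-PRO-1 fluorescence as compound displaces dye from 1x1 AA loop RNA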
DNA CAG counter – counter-screen for rCAG RNA binders: DNA CAG dye complex inhibitors. shares compounds with rCAG RNA binder. d(CAG) DNA oligo TO-PRO-1 dye displacement, fluorescence. inhibition, % at 3 µM. 94% of 4,300 active. AID 652068;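 active means inhibition above its plate's cutoff, the mean test-well inhibition plus 3 SD, cut at about 4.8% in these data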;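 further: hits displace the dye from DNA and so lower well fluorescence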
Large screens that a line does not name were inactive (follow-up assays come after a bar, where shown). Hits are enriched below; roughly 3.1% of the tested compounds scored in any of these assays.

Cc1ccc(S(=O)(=O)N2[C@@H](c3ccc(Cl)cc3)C(C(=O)O)=C[C@H]2CC2CCCC2)cc1	rCAG RNA binder 76.7 | rCAG bind conf 76.5 | DNA CAG counter 39.5
CCOc1cc(C(=O)Nc2ccc(S(=O)(=O)Nc3onc(C)c3C)cc2)cc(OCC)c1OCC	rCAG RNA binder 46.1 | rCAG bind conf 51.8 | DNA CAG counter 19.9
O=C(CNC(=O)c1ccccc1Br)N/N=C\c1cc([N+](=O)[O-])cc(Br)c1O	rCAG RNA binder 39.2 | rCAG bind conf inactive | DNA CAG counter 7.9
CCc1ccc(NC(=S)N(Cc2ccc(Cl)cc2)Cc2ccc(C(=O)O)cc2)cc1	rCAG RNA binder 69 | rCAG bind conf 61 | DNA CAG counter 23
N=C1/C(=C\c2ccc(-c3cc(Cl)cc(Cl)c3)o2)C(=O)N=C2SC=C(c3ccccc3)N12	rCAG RNA binder 37 | rCAG bind conf 38 | DNA CAG counter 22
C(=N/N1CCN(c2ccccc2)CC1)/c1ccco1	none (no result: ATG4B inhibitor, CSN inh)
CSc1cccc(NC(=O)Nc2nc3c(C)cccc3s2)c1	rCAG RNA binder 52 | rCAG bind conf 45 | DNA CAG counter 34
CCOC(=O)CC[C@H]1CC[C@]2(CCCN(Cc3ccccc3)C2)O1	none (no result: ATG4B inhibitor, CSN inh)
COc1ccc(S(=O)(=O)N2CCCCC2)cc1C(=O)Nc1cc(C)on1	none
CC1(C(=O)NS(=O)(=O)c2cccc(F)c2)CCN1C(=O)Cc1cccc2ccccc12 (stereo unspecified)	none (no result: ATG4B inhibitor)
O=C(CSc1nnc(-c2ccco2)n1-c1ccc(Cl)cc1)Nc1ccc(S(=O)(=O)Nc2nccs2)cc1	rCAG RNA binder 62 (no result: ATG4B inhibitor, CSN inh) | rCAG bind conf 57 | DNA CAG counter 20
O=C1NN(c2ccccc2)C(=O)/C1=C\c1cccc(OC(=O)c2cccs2)c1	rCAG RNA binder 37 | rCAG bind conf 68 | DNA CAG counter 28
CC1(C)CC(=O)c2c(O)cc(O)cc2O1	none
O=C(C1CC1)N1CCc2cc(Br)c(S(=O)(=O)NCCCN3CCCCC3)cc21	none (no result: ATG4B inhibitor, CSN inh)
Cc1ccc(OC[C@@H](O)CN2CCC(C(O)(c3ccccc3)c3ccccc3)CC2)cc1	none (no result: ATG4B inhibitor, CSN inh)
Cc1nnn(-c2nonc2N)c1C(=O)N/N=C/c1cccc2ccccc12	none
COc1ccc(-c2nnc(Nc3ccc(S(=O)(=O)Nc4nccs4)cc3)c3ccccc23)cc1	rCAG RNA binder 35 | rCAG bind conf 50 | DNA CAG counter 19
CCc1cccc(NC(=O)CSc2nnc(Cc3ccc(OC)cc3)c(=O)[nH]2)c1	rCAG RNA binder 45.8 | rCAG bind conf 42.1 | DNA CAG counter 9.3
COC(=O)c1ccc2nc(Nc3nc4ccc(F)cc4s3)sc2c1	none
CC1=CC2(C(Cc3ccccc3)N(CC3CC3)C(=NC(=O)c3ccccc3)N2C(=O)OCc2ccccc2)n2c(=O)n(-c3ccccc3)c(=O)n2C1 (stereo unspecified)	none (no result: ATG4B inhibitor, CSN inh)
CC(C)C1N=C(NC(=O)OCc2ccccc2)NC1=O (stereo unspecified) (tested in a mixture with another compound)	none (no result: ATG4B inhibitor, CSN inh)
CCCOc1ccc(C(=O)Nc2ccc(S(=O)(=O)NC3=NCCCCC3)cc2)cc1	none
N#Cc1cccc(NC(=O)O[C@@H]2CC[C@@]34CCCN3C(=O)CCC[C@H]4C2)c1	none (no result: ATG4B inhibitor, CSN inh, rCAG RNA binder)
NC(=NCc1ccccc1)NC(=O)OCc1ccccc1	none (no result: ATG4B inhibitor, CSN inh)
CC1=NN(c2ccccc2C(=O)O)C(=O)C1N=Nc1ccccc1 (stereo unspecified)	rCAG RNA binder 44.1 | rCAG bind conf 40.0 | DNA CAG counter 10.4
Cn1cc(/C=C2\SC(=O)NC2=S)c2ccccc21	rCAG RNA binder 40 | rCAG bind conf inactive | DNA CAG counter 11
COc1ccc(CNC(=O)CSc2nc3nc(C)cc(C)n3n2)cc1	none
Cc1ccnc2c(N3C(=O)C4C5c6ccccc6C(c6ccccc65)C4C3=O)cccc12 (stereo unspecified)	rCAG RNA binder 47 | rCAG bind conf inactive | DNA CAG counter 4.4
